Square brackets hold non-standard residues; d marks the D form. Peptide text beside a SMILES is read from it. pY = N[C@@H](Cc1ccc(OP(=O)(O)O)cc1)C(=O)O
Legend:
Design in all cases: species or system Escherichia coli
[1] = molecular target: T1, Tyrosine-protein kinase ZAP-70 (Homo sapiens, UniProt P43403); experiment: Binding affinity against SH2 domain of Zeta-chain (TCR) associated protein kinase 70 kDa
T1 sequence (P43403 whole entry): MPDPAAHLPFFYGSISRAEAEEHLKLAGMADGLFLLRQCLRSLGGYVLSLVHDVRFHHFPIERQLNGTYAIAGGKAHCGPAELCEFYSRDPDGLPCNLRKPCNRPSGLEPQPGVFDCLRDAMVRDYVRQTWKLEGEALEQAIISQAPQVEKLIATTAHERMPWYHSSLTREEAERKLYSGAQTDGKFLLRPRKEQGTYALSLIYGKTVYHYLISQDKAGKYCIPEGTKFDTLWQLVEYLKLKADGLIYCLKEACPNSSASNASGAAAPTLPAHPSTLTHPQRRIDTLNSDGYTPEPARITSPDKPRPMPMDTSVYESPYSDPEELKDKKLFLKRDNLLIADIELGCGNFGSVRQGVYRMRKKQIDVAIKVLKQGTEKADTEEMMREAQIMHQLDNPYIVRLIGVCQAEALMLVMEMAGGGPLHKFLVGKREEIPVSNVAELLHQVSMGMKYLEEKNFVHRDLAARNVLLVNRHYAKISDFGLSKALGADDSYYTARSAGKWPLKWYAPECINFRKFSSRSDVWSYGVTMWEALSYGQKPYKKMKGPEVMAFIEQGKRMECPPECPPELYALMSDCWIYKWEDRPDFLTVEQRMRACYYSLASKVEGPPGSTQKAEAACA

[2] = molecular target: Proto-oncogene tyrosine-protein kinase Src (Homo sapiens, UniProt P12931); experiment: Binding affinity against Src SH2 domain
Proto-oncogene tyrosine-protein kinase Src, sequence (P12931 2-536 limits assumed): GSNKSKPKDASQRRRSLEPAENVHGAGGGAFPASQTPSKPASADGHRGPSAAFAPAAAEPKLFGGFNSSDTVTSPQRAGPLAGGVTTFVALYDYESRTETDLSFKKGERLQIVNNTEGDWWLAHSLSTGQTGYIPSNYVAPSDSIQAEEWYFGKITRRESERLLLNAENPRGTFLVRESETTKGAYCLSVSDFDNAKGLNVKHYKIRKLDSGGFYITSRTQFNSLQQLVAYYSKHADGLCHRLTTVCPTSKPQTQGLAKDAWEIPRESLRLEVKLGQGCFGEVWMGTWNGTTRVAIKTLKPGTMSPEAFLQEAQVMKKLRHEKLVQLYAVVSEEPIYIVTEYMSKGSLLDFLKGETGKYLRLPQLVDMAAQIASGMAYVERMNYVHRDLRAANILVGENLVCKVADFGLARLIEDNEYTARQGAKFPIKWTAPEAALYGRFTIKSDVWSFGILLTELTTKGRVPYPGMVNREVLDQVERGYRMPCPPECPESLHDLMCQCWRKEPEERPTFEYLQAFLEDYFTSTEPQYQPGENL

[3] = molecular target: Tyrosine-protein kinase SYK (Homo sapiens, UniProt P43405); experiment: Binding affinity against Syk protein tyrosine kinase SH2 domain
[4] = molecular target: Growth factor receptor-bound protein 2 (Homo sapiens, UniProt P62993); experiment: Binding affinity against Growth factor receptor bound protein 2
Procedure, shortened: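 Fluorescence polarization competition assay using human Grb2 SH2 (residues 55–152), expressed in E. coli BL21(DE3) and purified on phosphotyrosine-agarose. Compounds were serially diluted 1:2 across 1000–0.04 μM in 20 mM phosphate pH 7.4 with 100 mM NaCl, 10 mM DTT, 4% DMSO, 1 mM EDTA and 0.1% bovine γ-globulin. They were added to 1.25 µM protein premixed with 20 nM fluorescein-labelled peptide (ex 485/em 530 nm). IC50 was taken from percent tracer bound relative to vehicle, as the mean of ≥3 experiments.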

Row | SMILES | IC50 [1] [µM] | IC50 [2] [µM] | IC50 [3] [µM] | IC50 [4] [µM]
1 | CC(=O)N[C@@H](Cc1ccc(OP(=O)(O)O)cc1)C(=O)NC(C)(C)c1nc(Cc2ccc(C(F)(F)F)cc2)no1 | 228 | 489 | > 500 | 
2 | CC[C@H](C)[C@H](NC(=O)[C@H](CCC(=O)O)NC(=O)[C@H](CCC(=O)O)NC(=O)[C@H](Cc1ccc(OP(=O)(O)O)cc1)NC(C)=O)C(N)=O | 530 | 6 | 171 | 
3 | CC(=O)N[C@@H](Cc1ccc(OP(=O)(O)O)cc1)C(=O)NCc1nc(Cc2ccc(C(F)(F)F)cc2)no1 | 128 | > 500 | > 500 | 
4 | CC(=O)N[C@@H](Cc1ccc(OP(=O)(O)O)cc1)C(=O)NCCc1nc(Cc2ccc(C(F)(F)F)cc2)no1 | > 500 | > 500 | > 500 | 

The next lines start with the values.

Row | IC50 [1] [µM] | IC50 [2] [µM] | IC50 [3] [µM] | IC50 [4] [µM] | SMILES
5 | > 500 | 72 | > 500 | 456 | CC(=O)N[C@@H](Cc1ccc(OP(=O)(O)O)cc1)C(=O)N[C@@H](CCC(N)=O)c1nc(Cc2ccccc2)no1
6 | 422 | 237 | 420 |  | CC(=O)N[C@@H](Cc1ccc(OP(=O)(O)O)cc1)C(=O)N[C@@H](CC(N)=O)C(=O)N[C@@H](CCC(=O)O)C(=O)N[C@@H](CC(C)C)C(N)=O (Ac-[pY]NEL-NH2)
7 | 184 | > 500 | > 500 |  | CC(=O)N[C@@H](Cc1ccc(OP(=O)(O)O)cc1)C(=O)N[C@@H](CCC(N)=O)c1nc(Cc2ccc(Cl)cc2Cl)no1
8 | > 500 | 156 | > 500 |  | CC(=O)N[C@@H](Cc1ccc(OP(=O)(O)O)cc1)C(=O)N[C@@H](CCC(N)=O)c1nc(CCc2ccccc2)no1

Reference: ChEMBL document CHEMBL1132280, “Discovery of potent and selective SH2 inhibitors of the tyrosine kinase ZAP-70” (J Med Chem, 1999)
